Reference: ChEMBL document CHEMBL1212820, “Novel hinge binder improves activity and pharmacokinetic properties of BRAF inhibitors” (J Med Chem, 2010)

Legend:
[1] = target: T1, Serine/threonine-protein kinase B-raf (Homo sapiens, UniProt P15056, V600E); assay: Inhibition of B-Raf V600E mutant
How it was run: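 Enzymatic IC50 determined in vitro against purified V600E BRAF.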

[2] = target: T1, Serine/threonine-protein kinase B-raf; assay: Inhibition of BRAF V600E mutant-mediated ERK phosphorylation in human WM266.4 cells; type: cell-based
How it was run: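 Cellular IC50 for inhibition of phosphoERK formation.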

[3] = Growth inhibition of human WM266.4 cells expressing BRAF V600E mutant after 5 days by SRB assay; type: functional; details: WM 266-4, 120 h
How it was run: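 Antiproliferative SRB assay in WM266.4 (BRAF mutant), WM1361 (NRAS mutant) and D24 (BRAF/NRAS wild-type) melanoma cells, with GI50 derived from the assay.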

T1 sequence (P15056 2-766 V600E limits assumed): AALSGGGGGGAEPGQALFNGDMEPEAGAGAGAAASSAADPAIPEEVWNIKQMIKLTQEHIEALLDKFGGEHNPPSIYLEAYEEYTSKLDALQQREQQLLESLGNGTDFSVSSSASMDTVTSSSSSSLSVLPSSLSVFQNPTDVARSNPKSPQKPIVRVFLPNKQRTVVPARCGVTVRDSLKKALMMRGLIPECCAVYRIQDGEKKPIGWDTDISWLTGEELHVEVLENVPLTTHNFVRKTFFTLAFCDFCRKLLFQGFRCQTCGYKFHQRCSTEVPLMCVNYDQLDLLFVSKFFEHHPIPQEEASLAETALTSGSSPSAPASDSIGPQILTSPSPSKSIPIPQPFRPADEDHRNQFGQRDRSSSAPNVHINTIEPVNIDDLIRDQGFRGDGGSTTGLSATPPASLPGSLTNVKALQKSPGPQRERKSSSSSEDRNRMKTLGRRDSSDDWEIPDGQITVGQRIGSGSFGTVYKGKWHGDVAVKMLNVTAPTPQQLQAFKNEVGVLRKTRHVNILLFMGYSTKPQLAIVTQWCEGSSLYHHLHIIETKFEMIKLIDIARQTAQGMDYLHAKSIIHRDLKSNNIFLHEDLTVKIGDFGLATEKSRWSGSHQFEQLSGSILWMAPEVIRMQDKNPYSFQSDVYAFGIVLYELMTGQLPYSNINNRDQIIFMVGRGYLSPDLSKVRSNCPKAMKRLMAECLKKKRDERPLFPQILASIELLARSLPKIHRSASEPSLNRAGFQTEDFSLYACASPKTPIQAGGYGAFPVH

| Compound | IC50 [1] [nM] | IC50 [2] [nM] | GI50 [3] [nM] |
| --- | --- | --- | --- |
| CC(C)(C)c1cc(NC(=O)Nc2ccc(Oc3ccnc4ncc(=O)[nH]c34)cc2F)n(-c2ccccc2)n1 | 940 | 650 | 940 |
| O=C(Nc1cccc(Oc2ccnc3[nH]c(=O)cnc23)c1)c1cccc(OC(F)(F)F)c1 | 21 | 4000 | 9900 |
| Cc1ccc(-n2nc(C(C)(C)C)cc2NC(=O)Nc2cccc(Oc3ccnc4ncc(=O)[nH]c34)c2)cc1 | 580 | 780 | 345 |
| CC(C)(C)c1cc(NC(=O)Nc2ccc(Oc3ccnc4nc(N)c(=O)[nH]c34)c3ccccc23)n(-c2ccccc2)n1 | 405 | 36 | 18 |
| CN(C)Cc1nc2c(Oc3ccc(NC(=O)Nc4cc(C(F)(F)F)ccc4F)c(F)c3)ccnc2[nH]1 | 730 | > 10000 | 1400 |
| CC(C)(C)c1cc(NC(=O)Nc2ccc(Oc3ccnc4ncc(=O)[nH]c34)c3ccccc23)n(-c2ccccc2)n1 | 264 | 48 | 73 |
| CN(C)c1cnc2c(Oc3ccc(NC(=O)Nc4cc(C(C)(C)C)nn4-c4ccccc4)c(F)c3)ccnc2n1 | > 10000 | 1700 | 1100 |
| O=C(Nc1cc(C(F)(F)F)ccc1F)Nc1ccc(Oc2ccnc3[nH]c(=O)c(C(F)(F)F)nc23)c2ccccc12 | 134 | > 10000 | > 10000 |
| Nc1nc2nccc(Oc3ccc(NC(=O)Nc4cc(C(F)(F)F)ccc4F)c(F)c3)c2[nH]c1=O | 168 | 9900 | 6500 |
| O=C(Nc1ccc(Oc2ccnc3[nH]cnc23)cc1F)Nc1cc(C(F)(F)F)ccc1F | 42 | 8500 | 4850 |
| Cc1ccc(-n2nc(C(C)(C)C)cc2NC(=O)Nc2ccc(Oc3ccnc4nc(C)c(=O)[nH]c34)c3ccccc23)cc1 | 17000 | 176 | 1500 |
| O=C(Nc1cc(C(F)(F)F)ccc1F)Nc1ccc(Oc2ccnc3ncc(=O)[nH]c23)c2ccccc12 | 84 | 2070 | 486 |
| Cc1nc2c(Oc3ccc(NC(=O)Nc4cc(C(C)(C)C)nn4-c4ccccc4)c4ccccc34)ccnc2[nH]c1=O | 67 | 8 | 57 |
| O=C(Nc1ccc(Oc2ccnc3ncc(=O)[nH]c23)cc1)Nc1ccc(Cl)c(C(F)(F)F)c1 | 1290 | > 100000 | 8800 |
| CC(C)(C)c1cccc(C(=O)Nc2cccc(Oc3ccnc4ncc(=O)[nH]c34)c2)c1 | 34 | 3500 | 2540 |
| CC(C)(C)c1cc(NC(=O)c2cccc(Oc3ccnc4[nH]c(=O)cnc34)c2)n(-c2ccccc2)n1 | 870 | 5000 | 2000 |
| O=C(Nc1ccc(Oc2ccnc3ncc(=O)[nH]c23)cc1)Nc1cc(C(F)(F)F)ccc1F | 1290 | 4200 | 4000 |
| Cc1ccc(-n2nc(C(C)(C)C)cc2NC(=O)Nc2ccc(Oc3ccnc4c3NCC(=O)N4)cc2F)cc1 | 51 | 11 | 34 |
| CSc1cc(Oc2ccnc3[nH]c(=O)c(=O)[nH]c23)ccc1NC(=O)Nc1ccc(Cl)c(C(F)(F)F)c1 | 3 | 590 | 220 |

| Compound | IC50 [1] [nM] | IC50 [2] [nM] | GI50 [3] [nM] |
| --- | --- | --- | --- |
| CSc1cc(Oc2ccnc3ncc(=O)[nH]c23)ccc1NC(=O)Nc1cc(C(F)(F)F)ccc1F | 246 | 6600 | 5000 |
| Cc1ccc(-n2nc(C(C)(C)C)cc2NC(=O)Nc2ccc(Oc3ccnc4[nH]c(=O)cnc34)c3ccccc23)cc1 | 80 | 10 | 80 |
| CSc1cc(Oc2ccnc3[nH]c(=O)c(=O)[nH]c23)ccc1NC(=O)Nc1cc(C(F)(F)F)ccc1F | 2 | 550 | 190 |
| O=C(Nc1ccc(Oc2ccnc3[nH]c(S)nc23)cc1F)Nc1cc(C(F)(F)F)ccc1F | 17 | 13000 | 970 |
| Nc1nc2c(Oc3ccc(NC(=O)Nc4cc(C(F)(F)F)ccc4F)c4ccccc34)ccnc2[nH]c1=O | 5 | 49 | 15 |
| Cc1ccc(-n2nc(C(C)(C)C)cc2NC(=O)Nc2ccc(Oc3ccnc4nc(N5CCOCC5)cnc34)cc2F)cc1 | > 10000 | 280 | 235 |
| O=C(Nc1cc(C(F)(F)F)ccc1F)Nc1ccc(Oc2ccnc3nc(C(F)(F)F)c(=O)[nH]c23)c2ccccc12 | 1080 | 8500 | 10000 |
| Cc1nc2nccc(Oc3ccc(NC(=O)Nc4cc(C(F)(F)F)ccc4F)c4ccccc34)c2[nH]c1=O | 108 | 3400 | 8500 |
| CC(C)(C)c1cc(NC(=O)Nc2ccc(Oc3ccnc4[nH]c(=O)c(=O)[nH]c34)cc2F)n(-c2ccccc2)n1 | 190 | 273 | 299 |
| O=C(Nc1ccc(Oc2ccnc3[nH]nnc23)cc1F)Nc1cc(C(F)(F)F)ccc1F | 69 | 24000 | 39000 |
| O=C(Nc1cccc(Oc2ccnc3[nH]c(=O)cnc23)c1)Nc1cc(C(F)(F)F)ccc1F | 40 | 10000 | 10000 |
| O=C1CNc2nccc(Oc3ccc(NC(=O)Nc4cc(C(F)(F)F)ccc4F)cc3)c2N1 | 54 | 3500 | 1690 |
| CSc1cc(Oc2ccnc3[nH]c(=O)c(C)nc23)ccc1NC(=O)Nc1cc(C(C)(C)C)nn1-c1ccccc1 | 20 | 3 | 4 |
| Cc1nc2c(Oc3cccc(NC(=O)c4cccc(C(C)(C)C)c4)c3)ccnc2[nH]c1=O | 10 | 1430 | 890 |
| O=C(Nc1ccc(Cl)c(C(F)(F)F)c1)Nc1ccc(Oc2ccnc3[nH]c(=O)cnc23)cc1F | 6 | 660 | 1300 |
| Cc1nc2nccc(Oc3ccc(NC(=O)Nc4cc(C(C)(C)C)nn4-c4ccccc4)c4ccccc34)c2[nH]c1=O | 3000 | 141 | 95 |
| O=C(Nc1ccc(Oc2ccnc3[nH]c(=O)c(=O)[nH]c23)cc1)Nc1ccc(Cl)c(C(F)(F)F)c1 | 21 | 5200 | 3190 |
| Cc1ccc(-n2nc(C(C)(C)C)cc2NC(=O)Nc2ccc(Oc3ccnc4[nH]c(=O)c(N)nc34)cc2F)cc1 | 320 | 11 | 8 |
| O=C(Nc1ccc(Cl)c(C(F)(F)F)c1)Nc1ccc(Oc2ccnc3ncc(=O)[nH]c23)cc1F | 59 | 16000 | 3900 |

| Compound | IC50 [1] [nM] | IC50 [2] [nM] | GI50 [3] [nM] |
| --- | --- | --- | --- |
| CN1CCN(c2cnc3c(Oc4ccc(NC(=O)Nc5cc(C(F)(F)F)ccc5F)c(F)c4)ccnc3n2)CC1 | 110 | 16000 | 120 |
| CC(C)(C)c1cc(NC(=O)Nc2ccc(Oc3ccnc4[nH]c(=O)c(N)nc34)c3ccccc23)n(-c2ccccc2)n1 | 85 | 7 | 9 |
| O=C(Nc1ccc(Oc2ccnc3[nH]c(=O)c(=O)[nH]c23)cc1F)Nc1cc(C(F)(F)F)ccc1F | 5 | 600 | 1450 |
| CSc1cc(Oc2ccnc3ncc(=O)[nH]c23)ccc1NC(=O)Nc1ccc(Cl)c(C(F)(F)F)c1 | 71 | 3990 | 4300 |
| Cc1ccc(-n2nc(C(C)(C)C)cc2NC(=O)Nc2ccc(Oc3ccnc4ncc(=O)[nH]c34)cc2)cc1 | 2290 | 634 | 670 |
| CSc1cc(Oc2ccnc3[nH]c(=O)[nH]c23)ccc1NC(=O)Nc1cc(C(C)(C)C)nn1-c1ccc(C)cc1 |  |  | 16 |
| CSc1cc(Oc2ccnc3[nH]c(=O)cnc23)ccc1NC(=O)Nc1ccc(Cl)c(C(F)(F)F)c1 | 4 | 187 | 118 |
| O=C(Nc1cccc(Oc2ccnc3ncc(=O)[nH]c23)c1)c1cccc(OC(F)(F)F)c1 | 306 | 37000 | 6800 |
| Cc1ccc(-n2nc(C(C)(C)C)cc2NC(=O)Nc2ccc(Oc3ccnc4[nH]c(=O)c(N)nc34)c3ccccc23)cc1 | 150 | 7 | 77 |
| CC(C)(C)c1cc(NC(=O)Nc2ccc(Oc3ccnc4nc(N5CCOCC5)cnc34)cc2F)n(-c2ccccc2)n1 | 8200 | 750 | 428 |
| Cc1ccc(-n2nc(C(C)(C)C)cc2NC(=O)Nc2ccc(Oc3ccnc4nc(N)c(=O)[nH]c34)cc2F)cc1 | 222 | 70 | 128 |
| Cc1ccc(-n2nc(C(C)(C)C)cc2NC(=O)Nc2ccc(Oc3ccnc4[nH]c(=O)[nH]c34)cc2F)cc1 |  |  | 46 |
| CSc1cc(Oc2ccnc3[nH]c(=O)cnc23)ccc1NC(=O)Nc1cc(C(F)(F)F)ccc1F | 4 | 195 | 96 |
| CSc1cc(Oc2ccnc3ncc(=O)[nH]c23)ccc1NC(=O)Nc1cc(C(C)(C)C)nn1-c1ccccc1 | 450 | 101 | 27 |
| CC(C)(C)c1cc(NC(=O)Nc2cccc(Oc3ccnc4ncc(=O)[nH]c34)c2)n(-c2ccccc2)n1 | 640 | 1700 | 1600 |
| O=C(Nc1ccc(Oc2ccnc3[nH]c(=O)cnc23)cc1F)Nc1cc(C(F)(F)F)ccc1F | 4 | 780 | 1300 |
| Nc1nc2nccc(Oc3ccc(NC(=O)Nc4cc(C(F)(F)F)ccc4F)c4ccccc34)c2[nH]c1=O | 43 | 229 | 204 |
| Cc1nc2nccc(Oc3ccc(NC(=O)Nc4cc(C(C)(C)C)nn4-c4ccccc4)c(F)c3)c2[nH]c1=O | 8500 | 390 | 430 |
| O=C(Nc1ccc(Oc2ccnc3ncc(=O)[nH]c23)cc1F)Nc1cc(C(F)(F)F)ccc1F | 76 | 69000 | 1800 |
